Results: ChEMBL document CHEMBL1671761, “Preclinical characterization of BI 201335, a C-terminal carboxylic acid inhibitor of the hepatitis C virus NS3-NS4A protease” (Antimicrob Agents Chemother, 2010)

Key:
Rattus norvegicus [1] = organism: Rattus norvegicus; assay: Inhibition of rat sodium channel site 2 at 10 uM
Caspase-5 (Homo sapiens) = Caspase-5 (Homo sapiens) (UniProt P51878); assay: Inhibition of human caspase-5 at 10 uM
[2] = target: Disintegrin and metalloproteinase domain-containing protein 17 (Homo sapiens) (UniProt P78536); assay: Inhibition of human TACE at 10 uM
Disintegrin and metalloproteinase domain-containing protein 17 (Homo sapiens), sequence (P78536 whole entry, the tested form may be a part): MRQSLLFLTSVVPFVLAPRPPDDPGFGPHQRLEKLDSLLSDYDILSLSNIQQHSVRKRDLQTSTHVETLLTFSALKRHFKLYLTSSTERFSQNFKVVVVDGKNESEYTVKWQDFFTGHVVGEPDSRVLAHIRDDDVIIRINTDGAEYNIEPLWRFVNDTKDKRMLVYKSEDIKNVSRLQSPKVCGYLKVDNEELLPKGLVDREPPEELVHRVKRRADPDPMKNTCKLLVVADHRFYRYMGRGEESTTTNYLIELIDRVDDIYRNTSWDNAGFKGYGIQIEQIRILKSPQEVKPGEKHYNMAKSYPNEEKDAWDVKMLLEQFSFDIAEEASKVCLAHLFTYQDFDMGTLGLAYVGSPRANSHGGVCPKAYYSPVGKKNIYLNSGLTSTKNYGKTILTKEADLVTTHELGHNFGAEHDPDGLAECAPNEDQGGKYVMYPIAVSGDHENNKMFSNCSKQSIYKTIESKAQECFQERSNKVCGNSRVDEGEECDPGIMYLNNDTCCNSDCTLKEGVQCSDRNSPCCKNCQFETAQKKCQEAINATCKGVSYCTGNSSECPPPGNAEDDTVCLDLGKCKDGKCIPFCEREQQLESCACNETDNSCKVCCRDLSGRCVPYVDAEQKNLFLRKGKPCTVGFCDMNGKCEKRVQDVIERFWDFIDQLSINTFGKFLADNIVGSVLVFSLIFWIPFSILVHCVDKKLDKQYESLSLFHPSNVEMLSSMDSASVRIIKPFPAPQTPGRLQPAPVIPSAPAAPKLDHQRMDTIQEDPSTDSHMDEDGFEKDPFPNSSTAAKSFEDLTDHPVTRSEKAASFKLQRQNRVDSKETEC

Caspase-3 (Homo sapiens) = Caspase-3 (Homo sapiens) (UniProt P42574); assay: Inhibition of human caspase-3 at 10 uM
Caspase-3 (Homo sapiens), sequence (P42574 29-175 limits assumed): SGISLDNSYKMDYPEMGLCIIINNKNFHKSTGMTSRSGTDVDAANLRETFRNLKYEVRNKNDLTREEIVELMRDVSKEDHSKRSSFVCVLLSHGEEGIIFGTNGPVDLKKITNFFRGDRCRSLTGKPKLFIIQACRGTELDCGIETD
Caspase-3 (Homo sapiens), sequence (P42574 176-277 limits assumed): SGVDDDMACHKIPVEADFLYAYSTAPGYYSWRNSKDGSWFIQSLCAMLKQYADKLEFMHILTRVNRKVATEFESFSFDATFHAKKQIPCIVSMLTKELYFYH

[3] = target: Plasminogen (Homo sapiens) (UniProt P00747); assay: Inhibition of human plasmin at 10 uM
Chymase (Homo sapiens) = Chymase (Homo sapiens) (UniProt P23946); assay: Inhibition of human chymase at 10 uM
Chymase (Homo sapiens), sequence (P23946 whole entry): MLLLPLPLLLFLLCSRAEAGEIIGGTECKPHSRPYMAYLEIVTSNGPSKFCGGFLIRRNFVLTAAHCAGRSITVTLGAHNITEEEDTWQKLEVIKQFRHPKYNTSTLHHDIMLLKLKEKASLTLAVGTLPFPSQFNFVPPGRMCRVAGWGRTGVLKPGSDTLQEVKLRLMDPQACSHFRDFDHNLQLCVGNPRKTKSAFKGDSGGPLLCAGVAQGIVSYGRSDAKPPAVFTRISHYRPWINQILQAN

[4] = target: Histamine H1 receptor (Homo sapiens) (UniProt P35367); assay: Inhibition of human H1 receptor at 10 uM
Rattus norvegicus [5] = organism: Rattus norvegicus; assay: Inhibition of rat GABA-A receptor, benzodiazepine central at 10 uM
[6] = Cmax in monkey at 5 mg/kg, po; format: ADME, organism-based, Macaca mulatta; design: dose 5 mg/kg, route oral; settings: rhesus monkey, in vivo
Procedure, shortened: (§1)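 Single oral dose of 5 mg/kg in 0.5% Methocel with 0.3% Tween 80 (10 ml/kg) to fasted male animals: Sprague-Dawley rats (275-300 g, overnight fast with 10% dextrose water), rhesus monkeys, beagle dogs. Rat blood from cannulated carotid at 0-8 h, pooled from 3 rats per time point; monkey/dog n=3. Plasma solid-phase extracted, LC-MS/MS at m/z 869.3; noncompartmental analysis.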

Homo sapiens [7] = organism: Homo sapiens; assay: Inhibition of human dopamine receptor 4.2 at 10 uM
[8] = Tmax in rat at 5 mg/kg, po; format: ADME, organism-based; design: dose 5 mg/kg, route oral; settings: in vivo
Procedure, shortened: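 Male Sprague-Dawley rats (275-300 g), fasted overnight with 10% dextrose water. Single oral dose in 0.5% Methocel/0.3% Tween 80 at 10 ml/kg. Carotid-cannula blood taken 0-8 h, with plasma from 3 rats pooled per time point. Solid-phase extraction, then LC-MS/MS at m/z 869.3 (LOQ 10 nM). Noncompartmental analysis.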

Cathepsin B = Cathepsin B (Homo sapiens, UniProt P07858); assay: Inhibition of human cathepsin B at 10 uM
[9] = Cmax in dog at 5 mg/kg, po; format: ADME, organism-based, Canis lupus familiaris; design: dose 5 mg/kg, route oral; settings: in vivo; procedure, shortened: as §1
[10] = target: Matrilysin (Homo sapiens) (UniProt P09237); assay: Inhibition of human MMP-7 at 10 uM
Matrilysin (Homo sapiens), sequence (P09237 whole entry): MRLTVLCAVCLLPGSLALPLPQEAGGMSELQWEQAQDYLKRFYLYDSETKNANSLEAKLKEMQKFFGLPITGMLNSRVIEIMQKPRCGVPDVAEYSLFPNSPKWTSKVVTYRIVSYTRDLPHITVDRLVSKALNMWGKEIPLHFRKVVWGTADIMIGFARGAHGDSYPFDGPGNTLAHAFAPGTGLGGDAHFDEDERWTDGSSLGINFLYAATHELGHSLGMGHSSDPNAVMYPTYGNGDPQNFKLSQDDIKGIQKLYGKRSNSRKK

[11] = target: Neprilysin (Rattus norvegicus) (UniProt P07861); assay: Inhibition of rat neutral endopeptidase at 10 uM
[12] = target: Sodium-dependent noradrenaline transporter (Homo sapiens) (UniProt P23975); assay: Inhibition of human norepinephrine transporter at 10 uM
Rattus norvegicus [13] = organism: Rattus norvegicus; assay: Inhibition of rat glycine receptor at 10 uM
Homo sapiens [14] = organism: Homo sapiens; assay: Inhibition of human chymotrypsin at 10 uM
Rattus norvegicus [15] = organism: Rattus norvegicus; assay: Inhibition of rat 5-HT3 receptor at 10 uM
Huh-7 = assay: Cytotoxicity activity against human HuH7 cells by MTT assay; format: functional
Procedure, shortened: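 MTT assay in proliferating Huh-7 cells exposed 72 h to serial inhibitor dilutions; formazan read at 570 nm. CC50 taken from percent inhibition.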

[16] = target: Inositol 1,4,5-trisphosphate-gated calcium channel ITPR1 (Rattus norvegicus) (UniProt P29994); assay: Inhibition of rat IP3 receptor at 10 uM
Inositol 1,4,5-trisphosphate-gated calcium channel ITPR1 (Rattus norvegicus), sequence (P29994 whole entry, looked up): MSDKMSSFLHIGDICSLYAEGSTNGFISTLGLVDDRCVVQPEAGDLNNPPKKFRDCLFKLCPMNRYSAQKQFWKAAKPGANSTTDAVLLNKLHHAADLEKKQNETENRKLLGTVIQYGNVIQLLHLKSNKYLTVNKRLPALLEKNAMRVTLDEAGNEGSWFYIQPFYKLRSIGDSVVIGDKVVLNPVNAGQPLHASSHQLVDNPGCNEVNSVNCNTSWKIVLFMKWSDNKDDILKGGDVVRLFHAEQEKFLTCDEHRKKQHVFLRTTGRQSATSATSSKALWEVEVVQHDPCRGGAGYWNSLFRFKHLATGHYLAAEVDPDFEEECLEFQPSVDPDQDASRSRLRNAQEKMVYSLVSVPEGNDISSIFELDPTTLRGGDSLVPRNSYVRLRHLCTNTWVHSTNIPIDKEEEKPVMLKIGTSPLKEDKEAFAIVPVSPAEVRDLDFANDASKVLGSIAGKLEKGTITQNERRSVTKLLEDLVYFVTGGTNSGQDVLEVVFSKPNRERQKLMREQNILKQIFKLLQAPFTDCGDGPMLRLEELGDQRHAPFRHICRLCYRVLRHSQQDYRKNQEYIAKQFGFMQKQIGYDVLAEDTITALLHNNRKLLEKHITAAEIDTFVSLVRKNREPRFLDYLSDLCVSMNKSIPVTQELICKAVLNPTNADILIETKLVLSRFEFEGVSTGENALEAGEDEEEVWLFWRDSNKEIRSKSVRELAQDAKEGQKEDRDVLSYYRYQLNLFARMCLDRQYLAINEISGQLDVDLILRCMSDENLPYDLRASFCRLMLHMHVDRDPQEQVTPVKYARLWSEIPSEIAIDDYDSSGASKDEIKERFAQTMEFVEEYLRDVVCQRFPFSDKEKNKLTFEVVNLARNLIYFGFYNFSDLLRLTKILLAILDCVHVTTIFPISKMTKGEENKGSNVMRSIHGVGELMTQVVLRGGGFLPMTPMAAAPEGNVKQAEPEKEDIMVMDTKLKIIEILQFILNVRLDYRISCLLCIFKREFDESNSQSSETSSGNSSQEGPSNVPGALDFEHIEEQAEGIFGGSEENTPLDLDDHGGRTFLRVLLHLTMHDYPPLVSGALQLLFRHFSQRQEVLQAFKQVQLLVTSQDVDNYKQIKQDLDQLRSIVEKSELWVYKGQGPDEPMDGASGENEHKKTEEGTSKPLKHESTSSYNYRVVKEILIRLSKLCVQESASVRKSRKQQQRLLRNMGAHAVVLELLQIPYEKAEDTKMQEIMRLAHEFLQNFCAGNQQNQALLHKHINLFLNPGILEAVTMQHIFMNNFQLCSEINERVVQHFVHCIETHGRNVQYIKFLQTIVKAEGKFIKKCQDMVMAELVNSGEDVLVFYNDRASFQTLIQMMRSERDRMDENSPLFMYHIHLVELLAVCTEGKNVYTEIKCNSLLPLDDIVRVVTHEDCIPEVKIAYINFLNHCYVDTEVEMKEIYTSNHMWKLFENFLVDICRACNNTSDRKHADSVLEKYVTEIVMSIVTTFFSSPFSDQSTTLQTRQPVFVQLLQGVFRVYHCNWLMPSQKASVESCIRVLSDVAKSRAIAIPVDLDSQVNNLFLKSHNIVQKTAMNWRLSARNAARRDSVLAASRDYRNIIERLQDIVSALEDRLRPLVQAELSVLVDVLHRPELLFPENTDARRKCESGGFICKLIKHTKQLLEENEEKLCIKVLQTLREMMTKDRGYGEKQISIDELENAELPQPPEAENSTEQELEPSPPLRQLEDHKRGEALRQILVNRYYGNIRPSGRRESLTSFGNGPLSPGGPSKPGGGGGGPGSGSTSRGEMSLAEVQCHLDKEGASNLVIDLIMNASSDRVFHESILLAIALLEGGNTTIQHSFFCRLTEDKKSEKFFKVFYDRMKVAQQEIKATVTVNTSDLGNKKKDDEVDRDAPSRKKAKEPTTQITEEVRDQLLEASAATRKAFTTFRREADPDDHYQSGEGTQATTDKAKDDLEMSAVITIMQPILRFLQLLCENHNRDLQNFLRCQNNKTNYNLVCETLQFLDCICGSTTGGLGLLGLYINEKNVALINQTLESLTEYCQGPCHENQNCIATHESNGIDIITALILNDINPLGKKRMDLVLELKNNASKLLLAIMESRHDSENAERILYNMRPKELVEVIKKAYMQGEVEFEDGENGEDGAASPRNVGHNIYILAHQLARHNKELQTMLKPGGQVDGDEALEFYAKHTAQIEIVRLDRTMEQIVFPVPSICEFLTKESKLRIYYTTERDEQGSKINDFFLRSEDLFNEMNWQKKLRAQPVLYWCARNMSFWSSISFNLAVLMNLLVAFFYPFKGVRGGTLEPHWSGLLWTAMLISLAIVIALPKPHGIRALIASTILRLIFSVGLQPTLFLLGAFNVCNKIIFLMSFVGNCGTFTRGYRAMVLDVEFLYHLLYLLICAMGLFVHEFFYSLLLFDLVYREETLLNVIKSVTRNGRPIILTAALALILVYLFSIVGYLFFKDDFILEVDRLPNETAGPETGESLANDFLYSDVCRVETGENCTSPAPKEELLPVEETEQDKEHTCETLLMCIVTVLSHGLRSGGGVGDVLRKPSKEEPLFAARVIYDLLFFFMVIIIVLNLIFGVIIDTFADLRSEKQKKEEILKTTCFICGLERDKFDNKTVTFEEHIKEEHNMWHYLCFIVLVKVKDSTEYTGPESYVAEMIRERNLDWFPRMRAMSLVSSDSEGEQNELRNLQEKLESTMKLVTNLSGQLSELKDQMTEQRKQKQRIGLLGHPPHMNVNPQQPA

Trypsin (Homo sapiens) = Trypsin (Homo sapiens) (UniProt P07477+P07478+P35030); assay: Inhibition of human trypsin at 10 uM; format: protein assay
Rattus norvegicus [17] = organism: Rattus norvegicus; assay: Inhibition of rat calcium channel N-type at 10 uM
[18] = target: Adenosine receptor A2a (Homo sapiens) (UniProt P29274); assay: Inhibition of human adenosine A2A receptor at 10 uM
[19] = target: D(2) dopamine receptor (Homo sapiens) (UniProt P14416); assay: Inhibition of human dopamine receptor 2s at 10 uM
D(2) dopamine receptor (Homo sapiens), sequence (P14416 whole entry): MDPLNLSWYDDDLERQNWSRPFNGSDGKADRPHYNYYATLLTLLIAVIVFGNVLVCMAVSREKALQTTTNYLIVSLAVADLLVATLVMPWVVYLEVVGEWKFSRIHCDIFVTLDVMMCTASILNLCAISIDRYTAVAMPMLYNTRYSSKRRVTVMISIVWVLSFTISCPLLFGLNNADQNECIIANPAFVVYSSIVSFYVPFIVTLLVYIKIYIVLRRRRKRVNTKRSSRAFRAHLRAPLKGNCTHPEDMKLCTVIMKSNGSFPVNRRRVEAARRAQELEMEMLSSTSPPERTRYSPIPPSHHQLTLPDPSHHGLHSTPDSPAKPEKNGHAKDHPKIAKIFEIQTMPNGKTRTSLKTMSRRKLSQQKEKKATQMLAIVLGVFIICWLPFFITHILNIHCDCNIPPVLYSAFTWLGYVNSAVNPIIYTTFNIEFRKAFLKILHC

[20] = Tmax in monkey at 5 mg/kg, po; format: ADME, organism-based, Macaca mulatta; design: dose 5 mg/kg, route oral; settings: rhesus monkey, in vivo
Procedure, shortened: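 Fasted male rhesus monkeys (3.0-4.8 kg) given a single oral dose in 0.5% Methocel/0.3% Tween 80. Plasma taken by solid-phase extraction and measured by LC-MS/MS at m/z 869.3 (LOQ 10 nM). Noncompartmental analysis. Mean ± SE for three males.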

[21] = target: Coagulation factor X (Homo sapiens) (UniProt P00742); assay: Inhibition of human factor 10a at 10 uM
[22] = AUC in rat at 5 mg/kg, po; format: ADME, organism-based; design: dose 5 mg/kg, route oral; settings: plasma; procedure, shortened: as §1
[23] = target: Neutrophil elastase (Homo sapiens) (UniProt P08246); assay: Inhibition of human serum elastase, neutrophil at 10 uM by fluorimetry
Neutrophil elastase (Homo sapiens), sequence (P08246 whole entry): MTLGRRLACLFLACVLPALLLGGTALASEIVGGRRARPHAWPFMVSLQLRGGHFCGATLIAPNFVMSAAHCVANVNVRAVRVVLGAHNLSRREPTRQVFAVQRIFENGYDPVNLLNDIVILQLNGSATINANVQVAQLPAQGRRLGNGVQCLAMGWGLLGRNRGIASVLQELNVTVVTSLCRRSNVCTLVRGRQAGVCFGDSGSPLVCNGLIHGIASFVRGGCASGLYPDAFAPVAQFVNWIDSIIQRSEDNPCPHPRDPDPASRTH

[24] = target: Pro-cathepsin H (Homo sapiens) (UniProt P09668); assay: Inhibition of human cathepsin H at 10 uM
[25] = target: Cathepsin Z (Homo sapiens) (UniProt Q9UBR2); assay: Inhibition of human cathepsin X at 10 uM
Rattus norvegicus [26] = organism: Rattus norvegicus; assay: Inhibition of rat opiate receptor at 10 uM
Rattus norvegicus [27] = organism: Rattus norvegicus; assay: Inhibition of rat GABA-A receptor, agonist site at 10 uM; format: functional
Caspase-6 (Homo sapiens) = Caspase-6 (Homo sapiens) (UniProt P55212); assay: Inhibition of human caspase-6 at 10 uM
[28] = target: D(2) dopamine receptor (Homo sapiens) (UniProt P14416); assay: Inhibition of human dopamine receptor 2L at 10 uM
[29] = AUC in monkey at 5 mg/kg, po; format: ADME, organism-based, Macaca mulatta; design: dose 5 mg/kg, route oral; settings: rhesus monkey, plasma; procedure, shortened: as §1
[30] = target: 5-hydroxytryptamine receptor 4 (Cavia porcellus) (UniProt O70528); assay: Inhibition of guinea pig 5-HT4 receptor at 10 uM
[31] = target: Protein kinase C (PKC) (Rattus norvegicus) (UniProt P05696+P68403+P09216+P63319+P09215+Q64617+Q9WTQ0+P09217); assay: Inhibition of rat PKC at 10 uM
[32] = target: Cathepsin G (Homo sapiens) (UniProt P08311); assay: Inhibition of human cathepsin G at 10 uM
Homo sapiens [33] = organism: Homo sapiens; assay: Inhibition of human nicotinic acetylcholine receptor at 10 uM
Hepatitis C virus = assay: Antiviral activity against HCV 2a clone JFH1 infected in Huh7 cells assessed as inhibition of viral replication after 72 hrs by RT-PCR; format: functional, organism-based, Hepacivirus hominis; settings: genotype 2a clone JFH1, Huh-7, 72 h
Procedure, shortened: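 Genotype 2a replicon (Huh-7 cells carrying an unadapted JFH-1 NS3-NS5B subgenomic replicon) was kept with 0.25 mg/ml G418 and plated at 10,000 cells/well without G418. Next day, serial dilutions in DMEM/10% FBS/0.5% DMSO were added for 72 h. Replicon RNA was measured by TaqMan RT-PCR and normalized to total RNA. Mean ± SD, ≥3 experiments.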

[34] = target: Cathepsin D (Homo sapiens) (UniProt P07339); assay: Inhibition of human cathepsin D; settings: concentration not given here
[35] = target: Collagenase 3 (Homo sapiens) (UniProt P45452); assay: Inhibition of human MMP-13 at 10 uM
[36] = target: Thromboxane A2 receptor (Homo sapiens) (UniProt P21731); assay: Inhibition of human Thromboxane A2 receptor at 10 uM
Cathepsin C (Bos taurus) = Cathepsin C (Bos taurus) (UniProt Q864S1); assay: Inhibition of bovine cathepsin C at 10 uM

C=C[C@@H]1C[C@]1(NC(=O)[C@@H]1C[C@@H](Oc2cc(-c3csc(NC(=O)C(C)C)n3)nc3c(Br)c(OC)ccc23)CN1C(=O)[C@@H](NC(=O)OC1CCCC1)C(C)(C)C)C(=O)O
inhibition (Rattus norvegicus [1]): 12%
inhibition (Caspase-5 (Homo sapiens)): 24%
inhibition [2]: 77%
inhibition (Caspase-3 (Homo sapiens)): 5%
inhibition [3]: 18%
inhibition (Chymase (Homo sapiens)): 11%
inhibition [4]: 3%
inhibition (Rattus norvegicus [5]): 12%
Cmax [6]: 2000 nM
inhibition (Homo sapiens [7]): 58%
Tmax [8]: 1.5 h
inhibition (Cathepsin B): 22%
Cmax [9]: 3800 nM
inhibition [10]: 6%
inhibition [11]: 11%
inhibition [12]: 20%
inhibition (Rattus norvegicus [13]): 6%
inhibition (Homo sapiens [14]): 0%
inhibition (Rattus norvegicus [15]): 7%
CC50 (Huh-7): 30 µM
inhibition [16]: 0%
inhibition (Trypsin (Homo sapiens)): 2%
inhibition (Rattus norvegicus [17]): 9%
inhibition [18]: 23%
inhibition [19]: 10%
Tmax [20]: 2 h
inhibition [21]: 5%
AUC [22]: 1.55 µM·h
inhibition [23]: 22%
inhibition [24]: 21%
inhibition [25]: 0%
inhibition (Rattus norvegicus [26]): 26%
inhibition (Rattus norvegicus [27]): 16%
inhibition (Caspase-6 (Homo sapiens)): 28%
inhibition [28]: 1%
AUC [29]: 8.3 µM·h
inhibition [30]: 18%
inhibition [31]: 15%
inhibition [32]: 18%
inhibition (Homo sapiens [33]): 22%
EC50 (Hepatitis C virus): 0.05 µM
inhibition [34]: 43%
inhibition [35]: 5%
inhibition [36]: 47%
inhibition (Cathepsin C (Bos taurus)): 1%
